This is a sample that favours compounds with a hit; in the whole collection about 2.4% have one here.
MOR-DOR inv ag: inverse agonists of human mu-delta opioid receptor heterodimerization; inhibition, % at 9.3 µM; 340,000 tested, 0.21% active; cell-based MOR-DOR heterodimer luminescence, inverse agonism; P35372+P41143; in the data active = inhibition above about 22%, passing the limit was not always enough;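 also: 0% = cells with DMSO and 100% = wells without cells with DMSO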
MC4R antagonist: antagonists of human melanocortin 4 receptor (MC4R); P32245; 360,000 tested, 0.48% active; MC4R-expressing cells, MTII-stimulated cAMP, LANCE TR-FRET; inhibition, % at 6.5 µM;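 active = inhibition above its plate's cutoff, the mean of tested wells on that plate plus 3 SD, cut at about 29% in these data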;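 also: 0% = Melanotan II alone and 100% = Melanotan II plus saturating MCL0020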
Target sequence (P32245 whole entry, looked up): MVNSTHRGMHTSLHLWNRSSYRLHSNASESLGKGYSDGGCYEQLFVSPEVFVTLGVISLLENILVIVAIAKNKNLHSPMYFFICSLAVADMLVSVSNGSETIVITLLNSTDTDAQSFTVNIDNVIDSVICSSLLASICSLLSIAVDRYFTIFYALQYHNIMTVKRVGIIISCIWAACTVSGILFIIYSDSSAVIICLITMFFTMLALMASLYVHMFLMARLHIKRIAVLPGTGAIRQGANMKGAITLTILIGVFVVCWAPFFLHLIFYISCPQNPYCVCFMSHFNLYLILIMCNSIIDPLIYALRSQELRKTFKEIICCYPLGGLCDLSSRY
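Assay system: human MC4R-expressing U2OS cells; reagent: Melanotan II stimulation of cells; dosing: 6.5 µM single dose; timing: compound 30 min, challenge 1 h, detection 1 h; signal: TR-FRET cAMP assay; replicates: one well per compound, no replicates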
MOR-DOR ag: agonists of human mu-delta opioid receptor heterodimerization; P35372+P41143; cells, OPRM1-OPRD1 heterodimerization, luminescence; activation, % at 9.3 µM; 340,000 tested, 0.3% active; in the data active = activation above about 18%;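 also: 0% = vehicle-treated cells and 100% = reference agonist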
HTR5A ag: HTR5A agonism, opioid heterodimer counter-screen. P47898. HTR5A agonist assay, luminescence, cell-based. activation, % at 9.3 µM. 340,000 tested, 0.61% active. AID 504692; in the data active = activation mostly above about 9.5%, no sharp cut-off; inactive = mostly below about 7.6%;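 also: 0% = cells with vehicle only and 100% = reference agonist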
HTR5A inv ag: inverse agonist of human HTR5A in OPRM1-OPRD1 counter-screen | P47898 | HTR5A cell line, luminescence, inverse agonism | inhibition, % at 9.3 µM | 340,000 tested, 0.083% active; in the data active = inhibition mostly above about 23%, no sharp cut-off; inactive = mostly below about 18%;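 also: 0% = cells with DMSO and 100% = no-cell wells with DMSO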
MC4R ag barr: activates human MC4R beta-arrestin recruitment; P32245; U2OS MC4R beta-arrestin complementation, luminescence; percent of melanotan II response, DMSO zero; activation, % at 8.9 µM; 360,000 tested, 0.98% active; AID 540308;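 active = activation above a per-plate cutoff, the mean activation of sample wells on that plate plus 3 SD, cut at about 8% in these data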
MC4R barr conf: human MC4R beta-arrestin agonism confirmation; shares compounds with MC4R ag barr; U2OS MC4R beta-arrestin recruitment, luminescence; scaled DMSO 0%, Melanotan II 100%; activation, % at 8.9 µM; 2,400 tested, 31% active; AID 602192;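 active = mean activation across replicates above the hit cutoff set in the earlier primary screen, cut at about 8% in these data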
MOR-DOR barr ag: counter-screen for MC4R agonists: agonists of mu-delta opioid heterodimer | AID 602194 | shares compounds with MC4R ag barr | 2,400 tested, 5.8% active | activation, % at 9.2 µM | U2OS PathHunter beta-arrestin, beta-gal luminescence; percent of deltorphin B response, DMSO zero;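 active = mean activation across replicates exceeds the hit threshold derived in the earlier primary screen, cut at about 18% in these data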;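 also: 100% = deltorphin B at 0.9 µM final and 0% = DMSO alone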
Active calls of the source: *; · = no result given.

SMILES	MOR-DOR inv ag	MC4R antagonist	MOR-DOR ag	HTR5A ag	HTR5A inv ag	MC4R ag barr	MC4R barr conf	MOR-DOR barr ag
Cc1nc(-c2cccnc2)sc1C(=O)N/N=C/c1ccccc1Cl	·	-7	·	·	·	11*	-1	4
Cc1ccsc1C(=O)N1CCC1(C)C(=O)NS(=O)(=O)c1ccc(C#N)cc1 (stereo unspecified)	·	14	·	·	·	-1	·	·
CC1CCc2nc(/C(C#N)=C/c3ccncc3)sc2C1 (stereo unspecified)	-14	10	2	3	8	0	·	·
O=[N+]([O-])c1ccc(OCC(O)CN(C2CCCCC2)C2CCCCC2)cc1 (stereo unspecified)	7	-6	-1	0	13	-1	·	·
CC(C)CCNc1ncnc2c1nnn2Cc1ccccc1Cl	-41	1	8	4	-13	18*	4	5
O=C(O)CCCN1C(=O)/C(=C/c2cn(-c3ccccc3)nc2-c2cccs2)SC1=S	8	19	-1	-1	2	9.9*	6	1
Cc1cc(C(=O)Nc2sc3c(c2C#N)CCC(C(C)(C)C)C3)no1 (stereo unspecified)	-1	-5	0	2	18	9.9*	-2	3
CCCCCCn1c(=O)n2n(c1=O)[C@@H]1CN(S(=O)(=O)c3ccc(C)cc3)C[C@]1(O)[C@@H](OC(=O)NCc1ccccc1)C2	·	7	·	·	·	10*	8.5*	3
Cc1nn(C)c(C(=O)NC(=S)Nc2ccccc2O)c1Cl	23	-6	-4	-4	12	-4	·	·
O=C(c1cnc2ccc3ccccc3c2c1)c1cc(F)ccc1O	-15	8	3	-1	-7	22*	-4	5
CCN1CCN(c2cc(N3CCc4ccccc4C3)c(F)cc2[N+](=O)[O-])CC1	-38	-6	6	2	-5	15*	14*	15
CCn1c(SCC(=O)OC)nnc1-c1ccccc1	16	3	-3	1	-2	-1	·	·
COc1ccc(Nc2nnc(Cc3ccc(Cl)cc3)c(=O)[nH]2)c(OC)c1	5	10	-1	1	5	-1	·	·
NS(=O)(=O)c1cccc(NC(=O)c2cncc(Br)c2)c1	12	-10	-2	1	-22	-2	·	·
CN1CCN(S(=O)(=O)c2ccc(Oc3cccc(C(F)(F)F)c3)nc2)CC1	6	4	-1	2	-6	-5	·	·
Cc1ccc(C(=O)Nc2ccc(S(=O)(=O)N3CCOCC3)cc2)cc1	23	-8	-5	-4	8	0	·	·
CCOc1ccc(C(=O)Nc2ccccc2N2CCN(C(=O)c3ccccc3)CC2)cc1[N+](=O)[O-]	12	5	-2	9	-24	0	·	·
O=C1c2cccc([N+](=O)[O-])c2C(=O)N1c1c[nH]c(=O)[nH]c1=O	-24	19	5	-2	5	1	·	·
Cn1nnc(NC(=S)NC(=O)c2ccco2)n1	24	7	-5	-6	20	-1	·	·
CCOc1cc(/C=C/C(=O)OCC(=O)N(CC)C2CCS(=O)(=O)C2)cc(Cl)c1OC (stereo unspecified)	·	-5	·	·	·	0	·	·
O=[N+]([O-])c1cccc(N/N=C/c2cc([N+](=O)[O-])ccc2O)c1	-18	-10	3	1	-2	11*	-6	3
COc1cc(NC(=O)c2ccc(-c3ccc(F)c(F)c3)c3ccoc23)cc(OC)c1OC	·	7	·	·	·	14*	5	5
COc1ccc(NC(=O)CN(C)S(=O)(=O)c2ccc(Cl)cc2)cc1Cl	-12	6	2	-2	5	2	·	·
CC(C)c1ccc(NC(=O)Cn2ncn3c(cc4ccccc43)c2=O)cc1	-7	4	1	3	0	12*	2	8
O=C(c1ccc(Cl)cc1)N1CCc2c([nH]c3ccccc23)C1C(F)(F)F (stereo unspecified)	-46	17	9	9	-17	9.8*	1	8
SMILES	MOR-DOR inv ag	MC4R antagonist	MOR-DOR ag	HTR5A ag	HTR5A inv ag	MC4R ag barr	MC4R barr conf	MOR-DOR barr ag
COc1cccc(/C=N/NC(=O)C(=O)Nc2ccccc2OC(F)(F)C(F)F)c1	-30	-1	5	-2	-13	16*	3	6
Cc1cc(C)cc(N(CC(=O)Nc2ccccc2C(=O)N2CCOCC2)S(C)(=O)=O)c1	-5	3	1	-3	-21	1	·	·
Cc1nc(C)c(-c2ccc(SCC(=O)Nc3ccc(C)c(Cl)c3)nn2)s1	3	-1	-1	10	-16	10*	3	6
CCCCCc1ccc(OCCCC[n+]2cccc(C)c2)c(CCCCC)c1	-1	11	0	7	-20	16*	13*	6
Cc1nn(C)c(C(=O)Nc2ccc(Br)cc2F)c1Br	-23	7	4	4	-2	13*	0	4
C/C(=N\Nc1nc2ccccc2[nH]1)c1ccc2c(c1)OCO2	-25	-3	5	-9	-25	15*	5	6
C/C(=N\N1CCN(c2ccccc2)CC1)c1ccc(O)cc1	1	-3	0	2	-9	0	·	·
c1ccc(COc2ncnc3c2ncn3CCCN2CCN(Cc3cccc4ccccc34)CC2)cc1	·	13	·	·	·	20*	10*	7
C=CCn1c(COc2cc(C)ccc2C(C)C)nnc1SCC(=O)c1c(N)n(C)c(=O)n(C)c1=O	1	7	0	-4	11	9.7*	3	4
CCOC(=O)c1c(NC(=O)Cn2nc(C(F)(F)F)cc2C)sc(C)c1C	-1	1	0	3	-6	15*	6	14
CCOc1ccc(N2C(=O)CN(C)C2=S)cc1	-2	8	0	3	-7	-2	·	·
COc1ccccc1NC(=O)Cc1csc(NC(=S)Nc2ccccc2)n1	26	9	-6	1	-1	1	·	·
CC1CCCN(C(=O)c2ccc(S(=O)(=O)N3CCC(c4nc5ccccc5s4)CC3)cc2)C1 (stereo unspecified)	8	8	-1	-5	10	-1	·	·
CCOc1c(Cl)cnn(-c2ccc(C)cc2)c1=O	6	0	-1	3	-5	2	·	·
COc1cc(/C=N/NC(=S)NC2CC3CC2C2C=CCC32)ccc1O (stereo unspecified)	-5	-16	1	6	-8	9.9*	5	8

Source: PubChem (The Scripps Research Institute Molecular Screening Center)
